Experimental data as given in ChEMBL document CHEMBL1208708, “Piperidinyl-nicotinamides as potent and selective somatostatin receptor subtype 5 antagonists” (Bioorg Med Chem Lett, 2010).
Values after ≈ are worked out from the molar mass of the structure shown. Active and inactive are the calls of the source. No cut-off for these calls is given here.

What was measured:
[1] = target: T1, Somatostatin receptor type 5 (Homo sapiens, UniProt P35346); assay: Displacement of radio labeled 11 Tyr SST14 from human SST5 receptor expressed in CHO cells; format: cell-based
Method in brief: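 Membranes from SST5-expressing cells, made by sonication, incubated with radiolabeled 11Tyr SST-14 and varying test compound; non-specific binding defined with unlabeled SST-14. Incubation stopped by glass-fiber filtration, bound radioactivity counted; IC50 and Ki derived.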

Homo sapiens = species on record: Homo sapiens; assay: Selectivity ratio of human SST1 receptor to human SST5 receptor
[2] = target: Histamine H1 receptor (Homo sapiens) (UniProt P35367); assay: Inhibition of human histamine H1 receptor ar 3 uM
[3] = Solubility of the compound in 50 mM phosphate buffer at pH 6.5 by lyophilisation solubility assay; format: physicochemical
Method in brief: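 Compound taken from DMSO stock solution, lyophilized, then dissolved in 50 mM phosphate buffer at pH 6.5; dissolved amount read spectrophotometrically.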

[4] = Membrane permeability of the compound by PAMPA; format: ADME; conditions: read-out: permeability
[5] = Octanol-TAPSO distribution coefficient, log D of the compound at pH 7.4 by spectrophotometric analysis; format: physicochemical; conditions: octanol/TAPSO buffer
Method in brief: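 Octanol/50 mM TAPSO buffer at pH 7.4 containing 5% (v/v) DMSO; partitioning read spectrophotometrically.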

[6] = Dissociation constant, pKa of the compound by spectrophotometric analysis; format: physicochemical
Method in brief: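 Measured spectrophotometrically in SGA buffer with 10% (v/v) methanol, ionic strength 150 mM; value refers to the piperidine nitrogen.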

[7] = target: T1, Somatostatin receptor type 5; assay: Antagonist activity at human SST5 receptor expressed in CHO cells assessed as inhibition of forskolin-induced cAMP accumulation by FRET assay; format: functional, cell-based
[8] = target: Somatostatin receptor type 2 (Homo sapiens) (UniProt P30874); assay: Antagonist activity at human SST2 receptor expressed in CHO cells assessed as inhibition of forskolin-induced cAMP accumulation by FRET assay; format: functional, cell-based
[9] = target: Somatostatin receptor type 3 (Homo sapiens) (UniProt P32745); assay: Antagonist activity at human SST3 receptor expressed in CHO cells assessed as inhibition of forskolin-induced cAMP accumulation by FRET assay; format: functional, cell-based
[10] = target: Somatostatin receptor type 4 (Homo sapiens) (UniProt P31391); assay: Antagonist activity at human SST4 receptor expressed in CHO cells assessed as inhibition of forskolin-induced cAMP accumulation by FRET assay; format: functional, cell-based
Sequence of Somatostatin receptor type 4 (Homo sapiens) (P31391 whole entry): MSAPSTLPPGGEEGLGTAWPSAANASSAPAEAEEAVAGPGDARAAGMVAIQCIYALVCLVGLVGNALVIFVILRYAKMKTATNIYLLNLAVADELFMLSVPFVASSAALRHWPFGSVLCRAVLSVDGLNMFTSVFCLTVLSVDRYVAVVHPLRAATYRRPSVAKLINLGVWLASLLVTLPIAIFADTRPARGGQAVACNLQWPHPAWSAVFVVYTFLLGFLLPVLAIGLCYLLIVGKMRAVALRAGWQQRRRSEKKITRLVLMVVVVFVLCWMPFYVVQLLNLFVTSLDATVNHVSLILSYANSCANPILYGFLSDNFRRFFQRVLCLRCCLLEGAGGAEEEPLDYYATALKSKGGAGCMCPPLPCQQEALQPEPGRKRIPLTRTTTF

T1 sequence (P35346 whole entry): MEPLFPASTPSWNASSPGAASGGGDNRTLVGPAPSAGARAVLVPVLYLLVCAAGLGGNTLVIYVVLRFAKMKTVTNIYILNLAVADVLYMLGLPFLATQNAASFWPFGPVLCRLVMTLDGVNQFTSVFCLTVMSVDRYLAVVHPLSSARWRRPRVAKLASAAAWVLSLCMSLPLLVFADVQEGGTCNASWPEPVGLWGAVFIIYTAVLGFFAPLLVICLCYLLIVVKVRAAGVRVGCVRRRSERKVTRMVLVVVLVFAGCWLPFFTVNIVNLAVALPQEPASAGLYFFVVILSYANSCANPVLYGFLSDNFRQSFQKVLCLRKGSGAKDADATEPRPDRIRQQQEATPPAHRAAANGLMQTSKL
Sequence of Histamine H1 receptor (Homo sapiens) (P35367 whole entry): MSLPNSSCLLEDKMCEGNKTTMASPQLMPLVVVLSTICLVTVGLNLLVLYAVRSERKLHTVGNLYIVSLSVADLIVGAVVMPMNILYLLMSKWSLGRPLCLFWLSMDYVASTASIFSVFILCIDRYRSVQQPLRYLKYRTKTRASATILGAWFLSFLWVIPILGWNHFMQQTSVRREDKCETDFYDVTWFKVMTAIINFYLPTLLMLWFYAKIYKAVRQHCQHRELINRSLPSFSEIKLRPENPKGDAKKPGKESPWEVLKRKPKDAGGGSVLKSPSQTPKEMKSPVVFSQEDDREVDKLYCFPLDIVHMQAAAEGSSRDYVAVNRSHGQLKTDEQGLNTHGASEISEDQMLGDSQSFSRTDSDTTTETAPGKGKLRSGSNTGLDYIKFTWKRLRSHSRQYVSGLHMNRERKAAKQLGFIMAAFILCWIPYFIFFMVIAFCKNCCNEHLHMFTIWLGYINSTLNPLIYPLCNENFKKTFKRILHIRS
Sequence of Somatostatin receptor type 2 (Homo sapiens) (P30874 whole entry): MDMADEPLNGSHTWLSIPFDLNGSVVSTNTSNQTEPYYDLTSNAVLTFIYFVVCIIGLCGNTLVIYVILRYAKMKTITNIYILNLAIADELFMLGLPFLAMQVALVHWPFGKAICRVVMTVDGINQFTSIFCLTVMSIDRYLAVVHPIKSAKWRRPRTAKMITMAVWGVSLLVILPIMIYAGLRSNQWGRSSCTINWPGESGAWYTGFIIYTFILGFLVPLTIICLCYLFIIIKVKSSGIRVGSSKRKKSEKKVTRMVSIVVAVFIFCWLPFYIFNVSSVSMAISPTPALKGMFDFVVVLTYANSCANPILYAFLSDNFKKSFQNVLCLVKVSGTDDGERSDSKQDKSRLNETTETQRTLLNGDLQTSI
Sequence of Somatostatin receptor type 3 (Homo sapiens) (P32745 whole entry): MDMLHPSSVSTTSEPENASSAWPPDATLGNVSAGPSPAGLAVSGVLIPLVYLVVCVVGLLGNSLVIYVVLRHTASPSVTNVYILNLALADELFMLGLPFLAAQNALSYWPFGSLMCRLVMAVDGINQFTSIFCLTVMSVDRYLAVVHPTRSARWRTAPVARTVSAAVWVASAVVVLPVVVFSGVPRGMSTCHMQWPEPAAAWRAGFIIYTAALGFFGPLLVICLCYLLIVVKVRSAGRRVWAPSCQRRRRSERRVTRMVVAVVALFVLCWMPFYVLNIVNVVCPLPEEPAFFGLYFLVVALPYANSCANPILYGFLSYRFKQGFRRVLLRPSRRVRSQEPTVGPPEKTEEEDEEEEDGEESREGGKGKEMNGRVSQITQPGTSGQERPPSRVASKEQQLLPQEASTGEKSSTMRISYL

Structure (SMILES)	Ki [1] [nM]	Selectivity ratio (Homo sapiens)	inhibition [2] [%]	solubility [3] [µg/mL]	Papp [4] [×10⁻⁶ cm/s]	logD [5]	pKa [6]	EC50 [7] [nM]	Activity [8]	Activity [9]	Activity [10]
CCOc1cc(CN2CCCC(NC(=O)c3cncc(C)c3)CC2)cc(OCC)c1-c1ccc(F)cc1 (racemic)	9.3	86	54	81 (≈ 160 µM)	1.56	3.31	8.34	> 1000			
CCOc1cc(CN2CCC(NC(=O)c3cncc(C)c3)CC2)ccc1Cl	15	335		172 (≈ 443 µM)	1.93	3.05	7.63				
CCOc1cc(CN2CCC[C@@H](NC(=O)c3cncc(C)c3)CC2)ccc1C	22	256	97								
CCOc1cc(CN2CC(NC(=O)c3cncc(C)c3)C2)cc(OCC)c1F	> 1000			> 499	1.93	2.44	7.19				
CCOc1cc(CN2CCC(NC(=O)c3cncc(C)c3)CC2)ccc1-c1ccc(C(F)(F)F)cc1	11	89	48	< 1	0.03	> 4	7.96				
CCOc1cc(CN2CCC(NC(=O)c3ccc(NC(C)C)nc3)CC2)cc(OCC)c1F	6.3	141	35	> 520	2.41	3.39	7.84	> 1000			
CCOc1cc(CN2CCC(NC(=O)c3cncc(C)c3)CC2)cc(OCC)c1-c1ccc(F)cc1	4.4	59	5.9	94 (≈ 191 µM)	0.46	4.01	7.69	> 1000			
CCOc1cc(CN2CCC(NC(=O)c3cncc(C)c3)CC2)cc(OCC)c1C	4			106 (≈ 258 µM)	2.36	3.61	7.92				
CCOc1cc(CN2CCC(NC(=O)c3cncc(C)c3)CC2)ccc1-c1ccc(F)cc1	4.9	84	89	101 (≈ 226 µM)	1.32	4.1	7.87	> 1000			
CCOc1cc(CN2CCC(NC(=O)c3cncc(C)c3)CC2)cc(OCC)c1-c1ccccc1	5.4	224	-1.2	152 (≈ 321 µM)	0.64	3.73	7.74	> 1000			
CCOc1cc(CN2CCC(NC(=O)c3cncc(C)c3)CC2)cc(OCC)c1F	25	180	25	443 (≈ 1070 µM)	3.48	2.9	7.7	> 1000			
CCOc1cc(CN2CCC[C@@H](NC(=O)c3cncc(C)c3)CC2)cc(OCC)c1F	22	253	58								
CCOc1cc(CN2CCC(NC(=O)c3ccc(N)nc3)CC2)ccc1C	19	> 500	85	375 (≈ 1020 µM)	2.4	2.24	8.27	> 1000			
CCOc1cc(CN2CCC[C@H](NC(=O)c3cncc(C)c3)CC2)ccc1Cl	637										
CCOc1cc(CN2CCC(NC(=O)c3ccc(NC)nc3)CC2)cc(OCC)c1-c1ccc(F)cc1	2.5	211	11	153 (≈ 302 µM)	1.23	3.83	7.86	> 1000			
CCOc1cc(CN2CCC(NC(=O)c3ccc(NC)nc3)CC2)cc(OCC)c1F	18	> 500	55	330 (≈ 767 µM)	2.98	2.66	7.83	> 1000			
CCOc1cc(CN2CCC(NC(=O)c3cncc(C)c3)CC2)cc(OCC)c1Cl	4.4			216 (≈ 500 µM)	3.82	3.43	7.46	> 1000			
CCOc1cc(CN2CCC(NC(=O)c3ccc(N)nc3)CC2)cc(OCC)c1-c1ccc(F)cc1	7.1	407	4.7	123 (≈ 250 µM)	1.39	3.15	7.86	> 1000			
CCOc1cc(CN2CCC(NC(=O)c3ccc(NC)nc3)CC2)cc(OCC)c1-c1ccccc1	6.9	439	13	155 (≈ 317 µM)	2.07	3.13	7.9	> 1000			
CCOc1cc(CN2CCC[C@@H](NC(=O)c3cncc(C)c3)CC2)ccc1Cl	18	175	98								
CCOc1cc(CN2CCCC(NC(=O)c3ccc(N)nc3)CC2)cc(F)c1F (racemic)	436							> 1000	inactive	inactive	inactive
CCOc1cc(CN2CCC(NC(=O)c3cncc(C)c3)CC2)ccc1C	21	> 500	81	> 433	2.94	3.03	8.08				
CCOc1cc(CN2CCC(NC(=O)c3cncc(C)c3)CC2)cc(OCC)c1-c1ccc(OC(F)(F)F)cc1	2.4	743	12	< 1		> 4		> 1000			
CCOc1cc(CN2CCC(NC(=O)c3ccc(Cl)nc3)CC2)cc(OCC)c1-c1ccc(F)cc1	7.9	54	7.1	76 (≈ 148 µM)		3.55	7.8	> 1000			
CCOc1cc(CN2CCC(NC(=O)c3ccc(N)nc3)CC2)cc(OCc2ccccc2)c1-c1ccc(F)cc1	6.7	660	-1.2	5 (≈ 9.01 µM)	0.14	3.94	7.66	> 1000	inactive	inactive	inactive
CCOc1cc(CN2CCC(NC(=O)c3cncc(C)c3)CC2)cc(OCC)c1-n1ccnc1	11	213	33	473 (≈ 1020 µM)	3.17	2.61	7.34	> 1000			
